BindingDB's records for doi:10.1021/jm3006355 (Bar-Ilan University, 2012)

Molecular target: P2Y purinoceptor 1 (Meleagris gallopavo, UniProt P49652)
Assay: Agonist activity at turkey P2Y1R expressed in 1321N1 cells assessed as increase in intracellular calcium concentration by spectrofluorimetry
In short: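 Cell suspensions were treated with nucleotide at various concentrations at 37 °C in 10 mM Hepes-buffered saline pH 7.4 with 1 mM CaCl2 and 1 mM MgCl2. Maximal [Ca2+]i rise was read by dual-excitation spectrofluorometry and fitted to give EC50. Three experiments on separate days.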

Chain of P2Y purinoceptor 1 (P49652 whole entry): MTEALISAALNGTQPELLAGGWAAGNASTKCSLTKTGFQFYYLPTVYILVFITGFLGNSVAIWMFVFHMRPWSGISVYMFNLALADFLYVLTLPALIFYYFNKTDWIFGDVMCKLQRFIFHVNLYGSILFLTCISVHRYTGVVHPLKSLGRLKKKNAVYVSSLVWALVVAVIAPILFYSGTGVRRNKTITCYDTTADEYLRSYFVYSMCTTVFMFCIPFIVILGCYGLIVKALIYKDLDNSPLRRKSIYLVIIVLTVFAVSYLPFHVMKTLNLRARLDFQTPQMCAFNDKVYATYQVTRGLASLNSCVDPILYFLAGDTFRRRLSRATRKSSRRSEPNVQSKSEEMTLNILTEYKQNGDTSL

B[P@@](=O)(OC[C@H]1O[C@@H](n2cnc3c(N)nc(SC)nc32)[C@H](O)[C@@H]1O)OP(=O)(O)O
EC50: 34 nM
